“And” between values parts separate entries of the source, which are not always exact repeats. Equal entries are not always repeated.
Experiments:
[1] = system: HT-29; experiment: Effect of compound as percent survival at dose of 20 ng/mL on HT-29/Mx cell line after 72 hours; type: functional; details: Homo sapiens, HT-29, 72 h; read-out: Survival
How it was run: (§1)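 HT29 or mitoxantrone-resistant HT29/Mx monolayers grown in McCoy's 5A with 10% FBS and 1% 1 M Hepes at 37 °C, 5% CO2. Cells exposed to drug for 72 h. Survival measured by cell counting and given as percent of untreated control.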

[2] = system: LoVo; experiment: In vitro Cytotoxic activity of compound in comparison with reference compounds in human cell line LoVo/Dx(RI); type: functional, cell-based
How it was run: (§2)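 Monolayer lines were used: A2780, A2780/Dx, DU145 and PC3 in RPMI 1640, LoVo and LoVo/Dx in Ham's F-12, and HT29 and HT29/Mx in McCoy's 5A, each with 10% FBS. Drug exposure was 72 h. […] Resistance index = IC50 in resistant / IC50 in sensitive line.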

[3] = system: Mus musculus; experiment: Toxic deaths at dose of 6.7 mg/kg (i.v.) to nude mice bearing sc Human A2780 tumor Xenografts tested in 4 animals; type: functional; details: route intravenous
How it was run: (§3)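 Tumor fragments of A2780, A2780/Dx or HT29/Mx grafted sc in both flanks of Swiss athymic nude mice, 4–5 mice per group. Drug given iv once weekly on 3 days: days 4, 11, 18 (A2780, HT29/Mx) or days 7, 14, 21 (A2780/Dx). Dosing started at mean tumor volume 80–100 mm3. Toxic deaths recorded as deaths/total mice.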

[4] = system: Mus musculus; experiment: In vivo antileukemic activity towards P388 Murine Leukemia at a dose of 30.0 mg/kg, expressed as body weight change; type: functional
[5] = system: HT-29; experiment: Effect of compound as percent survival at dose of 25 ng/mL on HT-29 cell line after 72 hours; type: functional; details: Homo sapiens, HT-29, 72 h; read-out: Survival; how it was run: as §1
[6] = system: Mus musculus; experiment: In vivo antileukemic activity towards P388 Murine Leukemia at a dose of 35.0 mg/kg, expressed as body weight change; type: functional
[7] = system: HL-60; experiment: Compound was tested in vitro for cytotoxicity against HL60 human leukemia cell line (72 hr exposure to compound); type: functional, cell-based; details: HL-60, 72 h
How it was run: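 HL60 or K562R cells were grown in RPMI 1640 with 10% FBS and exposed to drug for 72 h. Growth was measured by Coulter cell counting, and IC50 is the concentration giving 50% growth inhibition (mean of ≥3 experiments ± SEM). Resistance index = IC50 in K562R / IC50 in sensitive K562S.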

[8] = system: HT-29; experiment: Percent inhibition at G2/M phase of cell cycle at a dose of 10 ng/mL after 72 hours of induction in HT-29/Mx cell line; type: functional; details: Homo sapiens, HT-29, 72 h
How it was run: (§4)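 HT29 or HT29/Mx cells were treated for 72 h, then fixed in 70% ice-cold ethanol. Cells were stained with PBS containing 30 μg/mL propidium iodide and 66 units/mL RNase A, and DNA content was measured by flow cytometry on at least 10^4 cells to give G1, S and G2/M fractions.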

[9] = system: Mus musculus; experiment: Long-term survivors when compound was tested for in vivo antileukemic activity towards P388 Murine Leukemia at dose of 20.0 mg/kg tested in 6 animals; type: functional
[10] = system: LoVo; experiment: In vitro Cytotoxic activity of compound in comparison with reference compounds in human cell line LoVo; type: functional, cell-based; how it was run: as §2
[11] = system: HT-29; experiment: In vitro Cytotoxic activity of compound in comparison with reference compounds in human cell line HT-29/Mx(RI); type: functional, cell-based; how it was run: as §2
[12] = system: Mus musculus; experiment: Antileukemic activity expressed as number of toxic deaths/total number of mice at dose 30.0 mg/kg tested in 6 animals; type: functional
[13] = system: HT-29; experiment: Percent inhibition at S phase of cell cycle at a dose of 20 ng/mL after 72 hours of induction in HT-29/Mx cell line; type: functional; details: Homo sapiens, HT-29, 72 h
How it was run: (§5)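 HT29 and mitoxantrone-resistant HT29/Mx colon adenocarcinoma monolayers in McCoy's 5A with 10% FBS and 1% 1 M Hepes, 37 °C, 5% CO2. Drug exposure 72 h. Cells then fixed in 70% ice-cold ethanol, washed twice and resuspended in PBS with 30 μg/mL propidium iodide and 66 units/mL RNase A. At least 10^4 cells per sample read for DNA content by flow cytometry. G1/S/G2M fractions reported as percentages.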

[14] = system: Mus musculus; experiment: Toxic deaths at dose of 10 mg/kg (i.v.) to nude mice bearing sc Human ovarian carcinoma Xenografts tested in 4 animals; type: functional; details: route intravenous; how it was run: as §3
[15] = system: Mus musculus; experiment: Long-term survivors when compound was tested for in vivo antileukemic activity towards P388 Murine Leukemia at dose of 10.0 mg/kg tested in 18 animals; type: functional
[16] = system: Mus musculus; experiment: Toxic deaths at dose of 14 mg/kg (i.v.) to nude mice bearing sc Human HT-29/Mx tumor Xenografts tested in 4 animals; type: functional; details: route intravenous; how it was run: as §3
[17] = system: Mus musculus; experiment: In vivo antileukemic activity towards P388 Murine Leukemia at a dose of 30.0 mg/kg; type: functional
[18] = system: A2780; experiment: In vitro Cytotoxic activity of compound in comparison with reference compounds in human cell line A2780; type: functional, cell-based; how it was run: as §2
[19] = system: Mus musculus; experiment: In vivo antileukemic activity towards P388 Murine Leukemia at a dose of 10 mg/kg, expressed as body weight change; type: functional
[20] = system: DU-145; experiment: In vitro Cytotoxic activity of compound in comparison with reference compounds in human cell line DU145; type: functional, cell-based; how it was run: as §2
[21] = system: HT-29; experiment: Percent inhibition at S phase of cell cycle at a dose of 10 ng/mL after 72 hours of induction in HT-29/Mx cell line; type: functional; details: Homo sapiens, HT-29, 72 h; how it was run: as §5
[22] = system: Mus musculus; experiment: In vivo antileukemic activity towards P388 Murine Leukemia at a dose of 2.5 mg/kg, expressed as body weight change; type: functional
[23] = system: HT-29; experiment: Percent inhibition at S phase of cell cycle at a dose of 25 ng/mL after 72 hours of induction in HT-29 cell line; type: functional; details: Homo sapiens, HT-29, 72 h; how it was run: as §5
[24] = system: A2780; experiment: In vitro Cytotoxic activity of compound in comparison with reference compounds in human cell line A2780/Dx(RI); type: functional, cell-based; how it was run: as §2
[25] = system: Mus musculus; experiment: In vivo antileukemic activity towards P388 Murine Leukemia at a dose of 1.0 mg/kg; type: functional
[26] = system: Mus musculus; experiment: Long-term survivors when compound was tested for in vivo antileukemic activity towards P388 Murine Leukemia at dose of 30.0 mg/kg tested in 6 animals; type: functional
[27] = system: Mus musculus; experiment: In vivo antileukemic activity towards P388 Murine Leukemia at a dose of 10.0 mg/kg, expressed as body weight change; type: functional
[28] = system: Mus musculus; experiment: Long-term survivors when compound was tested for in vivo antileukemic activity towards P388 Murine Leukemia at dose of 35.0 mg/kg tested in 6 animals; type: functional
[29] = system: HT-29; experiment: Percent inhibition at G2/M phase of cell cycle at a dose of 20 ng/mL after 72 hours of induction in HT-29/Mx cell line; type: functional; details: Homo sapiens, HT-29, 72 h; how it was run: as §4
[30] = system: Mus musculus; experiment: In vivo antileukemic activity towards P388 Murine Leukemia at a dose of 5.0 mg/kg, expressed as body weight change; type: functional
[31] = system: HT-29; experiment: In vitro Cytotoxic activity of compound in comparison with reference compounds in human cell line HT-29; type: functional, cell-based; how it was run: as §2
[32] = system: K562; experiment: Compound was tested in vitro for cytotoxicity against sensitive cell line K562S (72 hr exposure to compound); details: Homo sapiens, K562, 72 h

CN(C)CCNc1ccc2ncnc3c2c1C(=O)c1c(O)ccc(O)c1-3
viability at 0.02 µg/mL [1]: 61% | IC50 [2]: 12.7 nM | Toxic deaths [3]: 0 | Body weight change [4]: 0.88 BWC | viability at 0.025 µg/mL [5]: 53% | Body weight change [6]: 0.73 BWC | IC50 [7]: 1.67 nM | inhibition at 0.01 µg/mL [8]: 30% | LTS [9]: 0 | IC50 [10]: 11.1 nM | IC50 [11]: 56.9 nM | Toxic deaths [12]: 2 | inhibition at 0.02 µg/mL [13]: 11% | Toxic deaths [14]: 0 | LTS [15]: 0 | Toxic deaths [16]: 0 | T/C (ratio of treated to control) [17]: 171% | IC50 [18]: 8.3 nM | Body weight change [19]: 0.98 BWC | IC50 [20]: 5.7 nM | inhibition at 0.01 µg/mL [21]: 7% | Body weight change [22]: 0.98 BWC | inhibition at 0.025 µg/mL [23]: 19% | IC50 [24]: 9.5 nM | T/C (ratio of treated to control) [25]: 118% | LTS [26]: 0 | Body weight change [27]: 0.98 BWC | LTS [28]: 0 | inhibition at 0.02 µg/mL [29]: 31% | Body weight change [30]: 1.01 BWC and 1.02 BWC | IC50 [31]: 49.1 nM | IC50 [32]: 5.56 nM
